MC4R ag barr: human MC4R agonism via beta-arrestin. P32245. U2OS MC4R beta-arrestin complementation, luminescence; percent of melanotan II response, DMSO zero. activation, % at 8.9 µM. 0.98% of 360,000 active. AID 540308;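 active = activation above a per-plate cutoff, the mean activation of sample wells on that plate plus 3 SD, cut at about 8% in these data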
ABHD5-PLIN5 inh: blocks binding of human ABHD5 to perilipin-5. 0.78% of 360,000 active. Split G. princeps luciferase complementation, luminescence, 4 h. inhibition, % at 4 µM. Q00G26+Q8WTS1;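 active = inhibition above the mean inhibition across every tested compound plus 3 SD, cut at about 22% in these data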;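 also: 0% = DMSO only wells and the 100% control is not disclosed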
PfGluPho inh: PfG6PD (Plasmodium falciparum) enzyme inhibition. inhibition, % at 20 µM. PfGluPho enzyme, NADPH resazurin-diaphorase fluorescence. AID 504690. 0.78% of 350,000 active;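 active = inhibition reaching at least a set limit at 20 µM in the primary screen, cut at about 59% in these data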;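 also: 0% = DMSO wells with substrate and 100% = DMSO wells lacking glucose-6-phosphate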
Beta2AR agonist: human beta-2 adrenergic receptor agonism by FAP; Am2.2-beta2AR cells, FAP receptor internalization, flow cytometry; response, % (test concentration not listed); 0.43% of 340,000 active; AID 504454;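 active = response above a set limit, near 3 SD of response in nonfluorescent compounds, cut at about 42% in these data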
Target sequence (P07550 whole entry, looked up): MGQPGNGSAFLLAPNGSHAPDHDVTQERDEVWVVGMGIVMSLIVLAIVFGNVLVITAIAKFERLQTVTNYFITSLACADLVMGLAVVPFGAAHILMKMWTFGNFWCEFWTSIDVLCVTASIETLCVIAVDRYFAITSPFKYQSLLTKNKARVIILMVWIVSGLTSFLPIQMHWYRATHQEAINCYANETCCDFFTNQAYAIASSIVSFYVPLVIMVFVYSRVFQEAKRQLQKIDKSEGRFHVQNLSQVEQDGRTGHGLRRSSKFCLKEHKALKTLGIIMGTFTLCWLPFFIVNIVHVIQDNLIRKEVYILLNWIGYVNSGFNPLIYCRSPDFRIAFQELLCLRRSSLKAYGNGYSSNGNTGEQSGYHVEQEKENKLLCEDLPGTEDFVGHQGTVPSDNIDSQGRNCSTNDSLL
MC4R antag cAMP: antagonists of human melanocortin 4 receptor (MC4R) | AID 540295 | MC4R-expressing cells, MTII-stimulated cAMP, LANCE TR-FRET | 0.48% of 360,000 active | inhibition, % at 6.5 µM | P32245;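 active = inhibition above its plate's cutoff, the mean of tested wells on that plate plus 3 SD, cut at about 29% in these data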;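 also: 0% = Melanotan II alone and 100% = Melanotan II plus saturating MCL0020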
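Material: U2OS-MC4R stable cell line | Reagent: Melanotan II challenge after compound preincubation | Doses: One concentration, 6.5 µM nominal | Incubation: 30-min compound preincubation, 1-h Melanotan II challenge, 1-h detection, room temperature | Signal: TR-FRET cAMP assay | Replicates: One well per compound, no replicates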
ABHD5-PLIN5 conf: ABHD5-PLIN5 interaction inhibition, confirmed. shares compounds with ABHD5-PLIN5 inh. biochemical ABHD5-PLIN5 interaction, luminescence. inhibition, % at 4 µM. 67% of 2,200 active; in the data active = inhibition above about 23%;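 also: 0% = DMSO vehicle wells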
HNF4 counter: HNF4 split-luciferase signal hit, counter-screen. inhibition, % at 4 µM. AID 651674. shares compounds with ABHD5-PLIN5 inh. 77% of 2,200 active. HNF4 dimerization, luminescence, biochemical;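 active = mean inhibition across replicate wells exceeding the computed hit threshold, cut at about 13% in these data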;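 also: light from luciferase halves that rejoin when HNF4 fusion proteins dimerize; 0% = DMSO only wells and the 100% control is not given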
* = called active by the depositor; x = not tested or not shown. In the library only some 3% were active in any assay of this set; here they are far more common.

SMILES | MC4R ag barr | ABHD5-PLIN5 inh | PfGluPho inh | Beta2AR agonist | MC4R antag cAMP | ABHD5-PLIN5 conf | HNF4 counter
COc1ccc(NC(=O)C2CCCN(CCCc3ccccc3)C2)cc1OCC(C)C (configuration not stated) | 5 | 39* | -4 | 22 | 1 | 22* | 15*
O=C(CC1Sc2ncnn2C1=O)Nc1ccccc1 (configuration not stated) | 0 | 27* | 7 | 13 | 4 | 11 | 47*
N#CC1=C(N)NC(=S)C(C(N)=O)C1c1ccc([N+](=O)[O-])cc1 (configuration not stated) | -2 | 52* | 42 | -3 | 9 | -35 | -17
Nc1ccc(C(=O)NNC(=O)C2COc3ccccc3O2)cc1[N+](=O)[O-] (configuration not stated) | -3 | 13 | 0 | 2 | 7 | x | x
COc1ccc(C)cc1S(=O)(=O)NC(C)c1cnn(-c2ccccn2)c1C (configuration not stated) | -5 | -9 | 11 | -2 | 0 | x | x
Cc1cc(C)nc(SCC(=O)N/N=C/c2cccnc2)n1 | 0 | 4 | -4 | 14 | 12 | x | x
CC1CCCC(NC(=O)CN2C(=O)NC(c3ccccc3)(c3ccccc3)C2=O)C1C (configuration not stated) | -1 | -2 | 1 | -3 | 14 | x | x
CC(C)(C)OC(=O)C[C@H]1C/C=C\C[C@H](CC(=O)NCCO)C(=O)NC[C@@H](c2ccccc2)OC1=O | 0 | -1 | 7 | -5 | 0 | x | x
CC1CC(C)CN(C(=O)CN2C(=O)NC(c3ccccc3)(c3ccccc3)C2=O)C1 (configuration not stated) | -3 | 34* | 13 | 8 | 1 | 3 | 3
CCOC(=O)c1c(CSC(=N)N)n(-c2ccccc2)c2cc(Br)c(OC(C)=O)cc12 | 6 | 32* | 13 | 20 | 12 | 29* | 30*
O=c1[nH][nH]c2c1[C@H](c1ccc(F)cc1)O[C@H](CCc1ccccc1)C2 | x | 27* | x | x | x | 15 | 36*
O=C(Cc1ccc(S(=O)(=O)N2CCOCC2)s1)N1CCN(S(=O)(=O)c2cccc([N+](=O)[O-])c2)CC1 | -1 | 1 | -6 | -1 | 6 | x | x
Cc1ccc(Cc2c(-c3ccc(Cl)cc3)nc3cc(C)c(Br)c(C)n23)cc1 | x | 7 | x | x | x | x | x
CC(=O)C1=C(C)NC(C)=C(C(C)=O)C1c1ccc(-c2ccccc2Cl)o1 | 2 | 52* | -10 | -3 | 5 | 14 | 38*
O=C(NC1CCCCC1)Oc1cc2oc(=O)sc2cc1Br | -3 | 43* | 24 | 1 | 10 | -21 | 42*
O=C(C1CC(=O)N(c2ccc(Cl)cc2)C1)N1CCC(c2nc3ccccc3[nH]2)CC1 (configuration not stated) | 0 | -5 | 5 | -1 | 8 | x | x
COc1ccc(-c2cc3c(=O)n(CC(=O)Nc4cccc(Cl)c4)nc(C)n3n2)cc1 | -2 | 2 | -13 | -3 | 3 | x | x
Nc1nc(N2CCN(C/C=C/c3ccccc3)CC2)nc2ccccc12 | -1 | 28* | -12 | -8 | -7 | 31* | 7
O=C(/C=C/c1ccc(F)cc1)c1ccccc1Br | 1 | 56* | 2 | 13 | 2 | 96* | 88*
CCN(CC(=O)Nc1ccc(C#N)cc1)CC(=O)Nc1ccc2c(c1)OCCO2 | -2 | -2 | 28 | x | -1 | x | x
N#Cc1ccccc1S(=O)(=O)Nc1ccc2c(c1)OCCO2 | -1 | -11 | 5 | 0 | -2 | x | x
CCOC(=O)c1c(-c2ccco2)csc1NC(=O)COC(=O)c1cnc(C)cn1 | -3 | 18 | 6 | 5 | 2 | x | x
CN(C)CCOc1ccccc1Cc1ccccc1 | -1 | 35* | -7 | -1 | 6 | 73* | 25*
CCOC(=O)N1CCN(C(=O)C[C@@H]2C[C@@]3(C(=O)OCC)CCC=C3N(Cc3ccc(Cl)cc3Cl)C2=O)CC1 | x | 26* | x | x | x | 35* | -2
O=C(CN1CCN(c2ccccc2F)CC1)NC(=O)NCc1ccccc1 | 2 | 0 | -3 | -4 | -1 | x | x
SMILES | MC4R ag barr | ABHD5-PLIN5 inh | PfGluPho inh | Beta2AR agonist | MC4R antag cAMP | ABHD5-PLIN5 conf | HNF4 counter
CC(=O)Nc1nnc(SCc2cc(=O)c(OC(=O)c3ccccc3)co2)s1 | -1 | -2 | -11 | -1 | 12 | x | x
O=C(NC1CCCCC1)C(C1CC1)n1c(=O)c(-c2ccco2)nc2ccccc21 (configuration not stated) | x | 66* | x | x | x | 71* | 34*
CN(C)CCCN(C(=O)CCOc1ccccc1)c1nc2c(F)cccc2s1 | -3 | 28* | 13 | 4 | -10 | 13 | 92*
Cc1cccc(OCCn2nc(C(=O)O)c3ccccc3c2=O)c1 | -2 | -6 | 38 | 0 | -5 | x | x
Cc1cccc2sc(N(CCCN(C)C)C(=O)COc3ccc(Cl)cc3)nc12 | 5 | 19 | 4 | -9 | 10 | x | x
COc1cccc(C#CC2=CC(=O)C[C@H](c3ccc(F)cc3)C2)c1 | 1 | -1 | 9 | x | 3 | x | x
CC1CCN(C(=O)c2ccc(S(=O)(=O)NCc3ccco3)cc2)CC1 | 0 | 24* | 5 | 4 | 12 | 0 | 7
CCOC(=O)NC(=O)CSc1ccc(S(=O)(=O)N(C)C2CCCCC2)cn1 | -1 | -1 | -1 | -12 | 7 | x | x
Cc1ccc2nc(N(CCCN(C)C)C(=O)COc3ccc(Cl)cc3)sc2c1 | 8.8* | 26* | 4 | 31 | -5 | 16 | 0
CCOC(=O)N1CCC(Nc2ncnc3c2cnn3-c2ccccc2)CC1 | 0 | 10 | 4 | 15 | 17 | x | x
Cc1ccc(S(=O)(=O)N2C[C@H]3n4c(=O)ccc(=O)n4C[C@H](OC(=O)Nc4cccs4)[C@@]3(O)C2)cc1 | 1 | 35* | -11 | x | 4 | 58* | 34*
c1cn2c(-c3ccoc3)cncc2n1 | -2 | 23* | x | x | 9 | 34* | 35*
O=C1/C(=C\c2ccco2)CCC/C1=C\c1ccco1 | 2 | 49* | 19 | -5 | 5 | 56* | 82*
Cc1cccc(NC(=O)CN2C(=O)N/C(=C/c3ccc(C)o3)C2=O)c1 | -1 | 61* | 48 | 9 | 1 | 35* | 99*
CC(C)(C)NC(=O)C(c1ccc(-c2ccccc2)cc1)n1c(=O)c(-c2ccco2)nc2ccccc21 (configuration not stated) | x | 73* | x | x | x | 94* | 28*
CC(=O)OCCNc1cc(SC(C)C)c2nonc2c1[N+](=O)[O-] | 1 | -9 | -2 | -8 | 8 | x | x
CC1=C(C(N)=O)S(=O)(=O)c2ccccc21 | -3 | 9 | 2 | -9 | 1 | x | x

Bioassay records: PubChem BioAssay, several laboratories
